According to ChEMBL document CHEMBL1909505, “Leonurine-cysteine analog conjugates as a new class of multifunctional anti-myocardial ischemia agent” (Eur J Med Chem, 2011):
Activity calls are given as the source filed them.

Assays:
[1] = Cardioprotective activity against hypoxia-induced Sprague-Dawley NRVM damage assessed as inhibition of LDH release at 0.1 uM treated 12 hrs before hypoxia challenge measured after 5 hrs; assay type: functional; settings: Rattus norvegicus
[2] = Antiapoptotic activity against hypoxia-induced Sprague-Dawley NRVM assessed as inhibition of cell necrosis treated 12 hrs before hypoxia challenge measured after 5 hrs by AnnexinV-FITC/PI staining-based flow cytometric analysis; assay type: functional; settings: Rattus norvegicus
Procedure, shortened: (§1)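 Cardiomyocytes pretreated 12 h before hypoxia. Annexin V-FITC/PI staining done with a kit per the manufacturer, then read by flow cytometry to separate apoptotic from necrotic cells. Means ± S.E.M. from three samples; two-tailed Student's t-test versus the model group.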

[3] = Antiapoptotic activity against hypoxia-induced Sprague-Dawley NRVM assessed as decrease in nuclear condensation treated 12 hrs before hypoxia challenge measured after 5 hrs by transmission electron microscopy; assay type: functional; settings: Rattus norvegicus
Procedure, shortened: (§2)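 Neonatal rat ventricular myocytes cultured 72 h (DMEM, 10% FBS, 5-bromodeoxyuridine), pretreated 12 h, then put in hypoxic solution. Cells fixed 2 h in 2.5% glutaraldehyde in PBS, post-fixed 1 h in 1% osmium tetroxide, dehydrated through graded ethanol, embedded in Epon 812, and examined by transmission electron microscopy (×11000). Compared with normoxic and hypoxic untreated groups.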

[4] = Cardioprotective activity against hypoxia-induced Sprague-Dawley NRVM damage assessed as increase in hydrogen sulfide level treated 12 hrs before hypoxia challenge measured after 5 hrs; assay type: functional; settings: Rattus norvegicus
Procedure, shortened: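 H2S in culture medium: 0.5 mL supernatant mixed with 0.25 mL 1% zinc acetate, then 0.25 mL 10% TCA to remove protein, centrifuged 12,000 g for 10 min at 4 °C. Absorbance read at 670 nm in duplicate against a same-day NaHS calibration curve. Cells pretreated 12 h before hypoxia; three or six samples.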

Rattus norvegicus [5] = organism: Rattus norvegicus; experiment: Cardioprotective activity against hypoxia-induced Sprague-Dawley NRVM damage assessed as decrease in MDA level treated 12 hrs before hypoxia challenge measured after 5 hrs […]; assay type: functional
[6] = Antiapoptotic activity against hypoxia-induced Sprague-Dawley NRVM assessed as appearance of distinct sarcomeres treated 12 hrs before hypoxia challenge measured after 5 hrs by transmission electron microscopy; assay type: functional; settings: Rattus norvegicus; procedure, shortened: as §2
[7] = Antiapoptotic activity against hypoxia-induced Sprague-Dawley NRVM assessed as increase in bcl-2 expression treated 12 hrs before hypoxia challenge measured after 5 hrs by RT-PCR analysis relative to control; assay type: functional; settings: Rattus norvegicus
Rattus norvegicus [8] = organism: Rattus norvegicus; experiment: Cardioprotective activity against hypoxia-induced Sprague-Dawley NRVM damage assessed as increased cell viability at 0.1 umol/L treated 12 hrs before hypoxia challenge measured after 5 hrs by MTT assay; assay type: functional
Procedure, shortened: (§3)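 Myocytes seeded at 1×10^5 cells/mL and cultured 72 h at 37 °C in 5% CO2, pretreated 12 h, then exposed to hypoxic solution. MTT added for 4 h, formazan dissolved in DMSO, absorbance read at 570 nm. Viability given as percent of normoxic control, taken as 100%.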

[9] = Cardioprotective activity against hypoxia-induced Sprague-Dawley NRVM damage assessed as increase in CAT activity treated 12 hrs before hypoxia challenge measured after 5 hrs […]; assay type: functional; settings: Rattus norvegicus
Procedure, shortened: (§4)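 Kit assays per the manufacturer for ROS level and catalase activity in hypoxic myocytes pretreated 12 h. Means ± S.E.M. from three samples; t-test versus the model group.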

[10] = Cardioprotective activity against hypoxia-induced Sprague-Dawley NRVM damage assessed as increase in SOD activity treated 12 hrs before hypoxia challenge measured after 5 hrs […]; assay type: functional; settings: Rattus norvegicus
[11] = Cardioprotective activity against hypoxia-induced Sprague-Dawley NRVM damage assessed as decrease in ROS level treated 12 hrs before hypoxia challenge measured after 5 hrs […]; assay type: functional; settings: Rattus norvegicus; procedure, shortened: as §4
[12] = Antiapoptotic activity against hypoxia-induced Sprague-Dawley NRVM assessed as increase in myofilaments integrity preservation treated 12 hrs before hypoxia challenge measured after 5 hrs by transmission electron microscopy; assay type: functional; settings: Rattus norvegicus; procedure, shortened: as §2
Rattus norvegicus [13] = organism: Rattus norvegicus; experiment: Cardioprotective activity against hypoxia-induced Sprague-Dawley NRVM damage assessed as increased cell viability at 0.1 uM treated 12 hrs before hypoxia challenge measured after 5 hrs by MTT assay; assay type: functional; procedure, shortened: as §3
[14] = Antiapoptotic activity against hypoxia-induced Sprague-Dawley NRVM assessed as decrease in nuclei-shrunk treated 12 hrs before hypoxia challenge measured after 5 hrs using Hoechst 33258 staining-based by fluorescence microscopy; assay type: functional; settings: Rattus norvegicus
Procedure, shortened: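 After 12 h pretreatment and hypoxia, myocytes were stained with Hoechst 33258 and photographed under fluorescence (×400). Each image is representative of three independent observations.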

[15] = Antiapoptotic activity against hypoxia-induced Sprague-Dawley NRVM assessed as decrease in bax expression treated 12 hrs before hypoxia challenge measured after 5 hrs by RT-PCR analysis relative to control; assay type: functional; settings: Rattus norvegicus
[16] = Antiapoptotic activity against hypoxia-induced Sprague-Dawley NRVM assessed as decrease in nucleus aggregation treated 12 hrs before hypoxia challenge measured after 5 hrs by transmission electron microscopy; assay type: functional; settings: Rattus norvegicus; procedure, shortened: as §2
[17] = Antiapoptotic activity against hypoxia-induced Sprague-Dawley NRVM assessed as increase in Bcl2 to Bax mRNA expression ratio treated 12 hrs before hypoxia challenge measured after 5 hrs by RT-PCR analysis relative to control; assay type: functional; settings: Rattus norvegicus
[18] = Antiapoptotic activity against hypoxia-induced Sprague-Dawley NRVM assessed as decrease in apoptotic cells treated 12 hrs before hypoxia challenge measured after 5 hrs by AnnexinV-FITC/PI staining-based flow cytometric analysis; assay type: functional, cell-based; settings: Rattus norvegicus; procedure, shortened: as §1
[19] = Antiapoptotic activity against hypoxia-induced Sprague-Dawley NRVM assessed as decrease in cleaved-caspase-3 to procaspase-3 ratio treated 12 hrs before hypoxia challenge measured after 5 hrs by Western blot analysis relative to control; settings: Rattus norvegicus
[20] = Down regulation of caspase-3 expression in hypoxia-induced Sprague-Dawley NRVM treated 12 hrs before hypoxia challenge measured after 5 hrs by RT-PCR down analysis relative to control; assay type: functional; settings: Rattus norvegicus
[21] = Cardioprotective activity against hypoxia-induced Sprague-Dawley NRVM damage assessed as inhibition of LDH release treated 12 hrs before hypoxia challenge measured after 5 hrs; assay type: functional; settings: Rattus norvegicus
[22] = Cardioprotective activity against hypoxia-induced Sprague-Dawley NRVM damage assessed as increase in hydrogen sulfide level at 0.1 uM treated 12 hrs before hypoxia challenge measured after 5 hrs; assay type: functional; settings: Rattus norvegicus

C#CCSC[C@H](N)C(=O)Oc1c(OC)cc(C(=O)OCCCCNC(=N)N)cc1OC
active: inhibition [1] | Activity [3] | Activity [4] | Activity (Rattus norvegicus [5]) | Activity [6] | Activity (Rattus norvegicus [8]) | Activity [9] | Activity [10] | Activity [11] | Activity [12] | Activity (Rattus norvegicus [13]) | Activity [14] | Activity [16] | Activity [18] | Activity [19] | Activity [20] | inhibition [21] | Activity [22]
0.98: fold change (FC) [7]
0.89: fold change (FC) [15]
inactive: inhibition [2]
1.22: fold change (FC) [17]

C#CCSC[C@H](N)C(=O)O
active: inhibition [1] | Activity (Rattus norvegicus [13]) | Activity [22]

COc1cc(C(=O)OCCCCNC(=N)N)cc(OC)c1O
active: inhibition [1] | Activity (Rattus norvegicus [13]) | Activity [22]

C=CCSC[C@H](N)C(=O)Oc1c(OC)cc(C(=O)OCCCCNC(=N)N)cc1OC
active: Activity [4] | Activity (Rattus norvegicus [8]) | inhibition [21]

COc1cc(C(=O)OCCCCNC(=N)N)cc(OC)c1OC(=O)CCSSCCC(=O)Oc1c(OC)cc(C(=O)OCCCCNC(=N)N)cc1OC
active: Activity (Rattus norvegicus [8]) | inhibition [21]
inactive: Activity [4]
